ChEMBL document CHEMBL5331120, “Stapled β-Hairpin Antimicrobial Peptides with Improved Stability and Activity against Drug-Resistant Gram-Negative Bacteria” (J Med Chem, 2023)
Converted amounts (≈) assume the structure as drawn. The source made the active and inactive calls. No cut-off for these calls is given here.

How the values were obtained:
Escherichia coli [1] = assay: Antimicrobial activity against colistin resistant Escherichia coli clinical isolate R1 harboring mcr-1 gene assessed as fold reduction in MIC incubated for 18 hrs by broth microdilution method; type: functional
Erythrocyte = assay: Hemolytic activity in human RBC upto 128 uM incubated for 1 hr by absorbance based analysis; type: toxicity, cell-based
In short: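 Washed human RBCs from healthy volunteers at 4% in PBS. Peptide at 4–128 μM, 37 °C for 1 h. Supernatant after 1000g, 10 min spin read at OD540. 1% Triton X-100 gave full lysis; % hemolysis derived and HC50 estimated.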

Escherichia coli [2] = assay: Antimicrobial activity against Escherichia coli ATCC 25922 assessed as inhibition of bacterial growth compound pretreated for 1 hr with trypsin and measured after 18 hrs by broth microdilution method; type: functional, organism-based
In short: (§1)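 Peptide incubated with trypsin at a 1:2000 trypsin/peptide molar ratio (e.g., 1 mM peptide with 0.5 μM trypsin), 37 °C, 1 h. Reaction stopped at 80 °C for 10 min, then serially diluted against E. coli in MHB broth microdilution. Inoculum 3 × 10^5 CFU/mL, 37 °C, 120 rpm, 18 h, read by OD600, triplicates. Fold change in MIC taken versus untreated control.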

Escherichia coli [3] = assay: Antimicrobial activity against colistin/carbapenem resistant Escherichia coli clinical isolate R2 harboring mcr-1 and NDM-1 gene assessed as fold reduction in MIC incubated for 18 hrs by broth microdilution method; type: functional
Escherichia coli [4] = assay: Antimicrobial activity against colistin/carbapenem resistant Escherichia coli clinical isolate R3 harboring NDM-7 and OXA-181 gene assessed as fold reduction in MIC incubated for 18 hrs by broth microdilution method; type: functional
Pseudomonas aeruginosa = assay: Antimicrobial activity against Pseudomonas aeruginosa ATCC 9027 assessed as inhibition of bacterial growth incubated for 18 hrs by broth microdilution method; type: functional
In short: (§2)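 Standard broth microdilution in MHB. Overnight culture (37 °C, 120 rpm) adjusted to OD600 0.07 and diluted 1000× to 3 × 10^5 CFU/mL. Peptides serially diluted in triplicate, 18 h at 37 °C with 120 rpm shaking. Growth read as OD600; MIC is the lowest concentration with no visible growth. Colistin served as control for Gram-negatives, vancomycin for S. aureus.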

Escherichia coli [5] = assay: Antimicrobial activity against Escherichia coli ATCC 25922 assessed as inhibition of bacterial growth incubated for 18 hrs by broth microdilution method; type: functional; in short: as §2
Staphylococcus aureus = assay: Antimicrobial activity against Staphylococcus aureus ATCC 29737 assessed as inhibition of bacterial growth incubated for 18 hrs by broth microdilution method; type: functional, organism-based; in short: as §2
Escherichia coli [6] = assay: Antimicrobial activity against Escherichia coli ATCC 25922 assessed as inhibition of bacterial growth incubated for 18 hrs in presence of 10% fetal bovine serum by broth microdilution method; type: functional, organism-based
In short: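 E. coli broth microdilution in MHB containing 10% fetal bovine serum. Inoculum 3 × 10^5 CFU/mL, diluted from an OD600 0.07 suspension. Incubated 18 h at 37 °C with 120 rpm shaking, OD600 read, triplicates. Fold change in MIC calculated against control MIC.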

Escherichia coli [7] = assay: Antimicrobial activity against colistin resistant Escherichia coli clinical isolate R1 harboring mcr-1 gene assessed as inhibition of bacterial growth incubated for 18 hrs by broth microdilution method; type: functional, organism-based
In short: (§3)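 Overnight MHB culture (37 °C, 120 rpm) adjusted to OD600 0.07 (~10^8 CFU/mL), then diluted 1000× to 3 × 10^5 CFU/mL. Peptides serially diluted with the bacterial suspension in triplicate, shaken at 37 °C, 120 rpm for 18 h, then OD600 read. MIC is the lowest concentration with no visible growth. Colistin as positive control.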

Trypsin = Trypsin (Homo sapiens, UniProt P07477+P07478+P35030); assay: Stability of compound assessed as trypsin (unknown origin) mediated compound degradation by measuring parent compound remaining measured after 1.5 hrs by RP-HPLC analysis; type: ADME, protein assay
In short: (§4)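 Peptide with trypsin at a 1:2000 trypsin/peptide molar ratio, 37 °C, sampled at 15, 30, 60 and 90 min. Reaction stopped with an equal volume of 50% acetonitrile/1% TFA. Analysed on C18 RP-HPLC with UV at 220 nm; intact peptide given as % of AUC.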

Escherichia coli [8] = assay: Antimicrobial activity against colistin/carbapenem resistant Escherichia coli clinical isolate R2 harboring mcr-1 and NDM-1 gene assessed as inhibition of bacterial growth incubated for 18 hrs by broth microdilution method; type: functional, organism-based; in short: as §3
[9] = Stability of compound assessed as trypsin (unknown origin) mediated compound degradation by measuring parent compound remaining measured after 1 hr by RP-HPLC analysis; type: ADME, protein assay; settings: human, read-out: Stability; in short: as §4
Escherichia coli [10] = assay: Antimicrobial activity against Escherichia coli ATCC 25922 assessed as fold increase in MIC compound pretreated for 1 hr with trypsin and measured after 18 hrs by broth microdilution method relative to control; type: functional; settings: trypsin pretreatment 1 hr; MIC measured after 18 hrs; in short: as §1
Escherichia coli [11] = assay: Antimicrobial activity against colistin/carbapenem resistant Escherichia coli clinical isolate R3 harboring NDM-7 and OXA-181 gene assessed as inhibition of bacterial growth incubated for 18 hrs by broth microdilution method; type: functional, organism-based

Row | remaining at 1 h [9] | SMILES | fold change (FC) (Escherichia coli [1]) | Activity (Erythrocyte) | Activity (Escherichia coli [2]) | fold change (FC) (Escherichia coli [3]) | fold change (FC) (Escherichia coli [4]) | Activity (Pseudomonas aeruginosa) | Activity (Escherichia coli [5]) | Activity (Staphylococcus aureus) | Activity (Escherichia coli [6]) | Activity (Escherichia coli [7]) | remaining at 1.5 h (Trypsin; trypsin, read-out: Stability) | MIC (Pseudomonas aeruginosa) | MIC (Escherichia coli [5]) | Activity (Escherichia coli [8]) | fold change (FC) (Escherichia coli [10]) | Stability (Trypsin; 1.5 h) | Activity (Escherichia coli [11])
1 | – | CC(C)C[C@@H]1NC(=O)[C@H](CCCCN)NC(=O)[C@@H]2CC/C=C/CC[C@H](NC(=O)[C@H](CCCCN)NC(=O)[C@H](CC(C)C)NC(=O)[C@H](CCCCN)NC(=O)[C@@H](N)CC/C=C/CC[C@@H](C(=O)O)NC(=O)[C@H](CCCCN)NC1=O)C(=O)N[C@@H](CCCCN)C(=O)N1CCC[C@@H]1C(=O)NCC(=O)N[C@@H](CCCCN)C(=O)N2 | 2 | Non-Toxic | Active | 2 | 2 | inactive | inactive | inactive | Active | – | – | – | – | – | – | – | –
2 | – | CC(C)C[C@@H]1NC(=O)[C@H](CCCCN)NC(=O)CNC(=O)[C@H]2CCCN2C(=O)[C@H](CCCCN)NC(=O)[C@H](CC(C)C)NC(=O)[C@H](CCCCN)NC(=O)[C@@H]2CC/C=C\CC[C@H](NC(=O)[C@H](CCCCN)NC1=O)C(=O)N[C@@H](CCCCN)C(=O)N[C@H](C(=O)O)CC/C=C\CC[C@H](N)C(=O)N[C@@H](CCCCN)C(=O)N2 | – | Non-Toxic | Active | – | – | inactive | inactive | inactive | Active | – | – | – | – | – | – | – | –
3 | – | CC(C)C[C@H](NC(=O)[C@H](CCCCN)NC(=O)[C@H](CC(C)C)NC(=O)[C@H](CCCCN)NC(=O)[C@@H]1CC/C=C/CC[C@H](NC(=O)[C@H](CCCCN)NC(=O)[C@H](CC(C)C)NC(=O)[C@H](CCCCN)NC(=O)[C@@H](N)CC(C)C)C(=O)N[C@@H](CCCCN)C(=O)N2CCC[C@@H]2C(=O)NCC(=O)N[C@@H](CCCCN)C(=O)N1)C(=O)O | – | Non-Toxic | Active | – | – | – | – | inactive | Active | Active | > 40% | 8 µM (≈ 12.7 µg/mL) | 8 µM (≈ 12.7 µg/mL) | Active | – | – | –
4 | – | CC(C)C[C@@H]1NC(=O)[C@H](CCCCN)NC(=O)[C@@H]2CCC/C=C\CC[C@H](NC(=O)[C@H](CCCCN)NC(=O)[C@H](CC(C)C)NC(=O)[C@H](CCCCN)NC(=O)[C@@H](N)CC/C=C/CCC[C@@H](C(=O)O)NC(=O)[C@H](CCCCN)NC1=O)C(=O)N[C@@H](CCCCN)C(=O)N1CCC[C@@H]1C(=O)NCC(=O)N[C@@H](CCCCN)C(=O)N2 | 2 | Non-Toxic | Active | 2 | 2 | inactive | inactive | inactive | Active | – | – | – | – | – | – | – | –
5 | < 10% | CC(C)C[C@H](NC(=O)[C@H](CCCCN)NC(=O)[C@H](CC(C)C)NC(=O)[C@H](CCCCN)NC(=O)[C@@H]1CCC/C=C/CC[C@H](NC(=O)[C@H](CCCCN)NC(=O)[C@H](CC(C)C)NC(=O)[C@H](CCCCN)NC(=O)[C@@H](N)CC(C)C)C(=O)N[C@@H](CCCCN)C(=O)N2CCC[C@@H]2C(=O)NCC(=O)N[C@@H](CCCCN)C(=O)N1)C(=O)O | – | Non-Toxic | – | – | – | – | – | inactive | – | – | – | – | – | – | >=2 | – | –
6 | – | CC(C)C[C@@H]1NC(=O)[C@H](CCCCN)NC(=O)CNC(=O)[C@H]2CCCN2C(=O)[C@H](CCCCN)NC(=O)[C@H](CC(C)C)NC(=O)[C@H](CCCCN)NC(=O)[C@@H]2CC/C=C\CCC[C@H](NC(=O)[C@H](CCCCN)NC1=O)C(=O)N[C@@H](CCCCN)C(=O)N[C@H](C(=O)O)CC/C=C/CCC[C@H](N)C(=O)N[C@@H](CCCCN)C(=O)N2 | 2 | Non-Toxic | Active | 2 | 2 | inactive | inactive | inactive | Active | – | – | – | – | – | – | Unstable | –
7 | – | CC(C)C[C@H](NC(=O)[C@H](CCCCN)NC(=O)[C@@H]1CC/C=C/CC[C@H](NC(=O)[C@H](CCCCN)NC(=O)[C@@H](N)CC(C)C)C(=O)N[C@@H](CCCCN)C(=O)N[C@@H](CC(C)C)C(=O)N[C@@H](CCCCN)C(=O)N2CCCC2C(=O)NCC(=O)N[C@@H](CCCCN)C(=O)N[C@@H](CC(C)C)C(=O)N[C@@H](CCCCN)C(=O)N1)C(=O)O (single isomer, unassigned) | – | Non-Toxic | – | – | – | – | – | inactive | – | Active | – | 8 µM (≈ 12.7 µg/mL) | 8 µM (≈ 12.7 µg/mL) | Active | >=2 | – | –
8 | < 10% | CC(C)C[C@H](NC(=O)[C@H](CCCCN)NC(=O)[C@@H]1CCC/C=C/CC[C@H](NC(=O)[C@H](CCCCN)NC(=O)[C@@H](N)CC(C)C)C(=O)N[C@@H](CCCCN)C(=O)N[C@@H](CC(C)C)C(=O)N[C@@H](CCCCN)C(=O)N2CCCC2C(=O)NCC(=O)N[C@@H](CCCCN)C(=O)N[C@@H](CC(C)C)C(=O)N[C@@H](CCCCN)C(=O)N1)C(=O)O (single isomer, unassigned) | – | Non-Toxic | – | – | – | – | – | inactive | – | – | – | 8 µM (≈ 12.8 µg/mL) | 8 µM (≈ 12.8 µg/mL) | – | >=2 | – | –

Row | SMILES | remaining at 1 h [9] | fold change (FC) (Escherichia coli [1]) | Activity (Erythrocyte) | Activity (Escherichia coli [2]) | fold change (FC) (Escherichia coli [3]) | fold change (FC) (Escherichia coli [4]) | Activity (Pseudomonas aeruginosa) | Activity (Escherichia coli [5]) | Activity (Staphylococcus aureus) | Activity (Escherichia coli [6]) | Activity (Escherichia coli [7]) | remaining at 1.5 h (Trypsin; trypsin, read-out: Stability) | MIC (Pseudomonas aeruginosa) | MIC (Escherichia coli [5]) | Activity (Escherichia coli [8]) | fold change (FC) (Escherichia coli [10]) | Stability (Trypsin; 1.5 h) | Activity (Escherichia coli [11])
9 | CC(C)C[C@@H]1NC(=O)[C@H](CCCCN)NC(=O)CNC(=O)C2CCCN2C(=O)[C@H](CCCCN)NC(=O)[C@H](CC(C)C)NC(=O)[C@H](CCCCN)NC(=O)[C@H](CC(C)C)NC(=O)[C@H](CCCCN)NC(=O)[C@@H](N)CC/C=C/CCC[C@@H](C(=O)O)NC(=O)[C@H](CCCCN)NC(=O)[C@H](CC(C)C)NC(=O)[C@H](CCCCN)NC1=O (single isomer, unassigned) | < 10% | – | Non-Toxic | – | – | – | – | – | inactive | – | Active | – | 8 µM (≈ 12.8 µg/mL) | 8 µM (≈ 12.8 µg/mL) | Active | >=2 | – | Active
